Data: ChEMBL document CHEMBL4680124, “2-Styryl-4-aminoquinazoline derivatives as potent DNA-cleavage, p53-activation and in vivo effective anticancer agents” (Eur J Med Chem, 2020)
pIC50: −log10 of the molar value. The source made the active and inactive calls. The calls are words filed in the database; no cut-off is given here.

How the values were obtained:
MGC-803 [1] = test: Cytotoxicity against human MGC-803 cells expressing mutant type p53 assessed as reduction in cell viability preincubated for 48 hrs and measured after 4 hrs by MTT assay; type: functional, cell-based
PC-3 = test: Cytotoxicity against human PC-3 cells assessed as reduction in cell viability preincubated for 48 hrs and measured after 4 hrs by MTT assay; type: functional, cell-based
L02 = test: Cytotoxicity against human HL-7702 cells expressing wild type p53 assessed as reduction in cell viability preincubated for 48 hrs and measured after 4 hrs by MTT assay; type: functional, cell-based
Calf thymus DNA = test: Binding affinity to calf thymus DNA assessed as hypochromism by measuring absorption spectra at 20 uM incubated for 5 mins by UV-Vis absorption spectrometry; type: tissue-based; details: Bos taurus
Outline: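 Compound at 20 µM in Tris-HCl buffer, 25 °C, titrated with ct-DNA at [DNA]/[compound] 0 to 1.0 in steps of 0.1. Absorption spectra recorded at 295–360 nm after 5 min equilibration following each addition.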

DNA = test: Binding affinity to Escherichia coli pBR322 DNA assessed as intercalation upto 100 uM by agarose gel electrophoresis assay; type: nucleic-acid assay; details: dose microM <=100
Outline: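 pBR322 plasmid DNA incubated with compound at 50, 100 or 200 µM for 3 h in TAE buffer. Reaction stopped with loading buffer. Run on 1% agarose gel, stained with ethidium bromide, imaged under UV transillumination. Lane controls: DNA with 1% DMSO (negative), DNA with EB (positive).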

MGC-803 [2] = test: Induction of DNA damage in human MGC-803 cells assessed as increase in p53 level at 2.5 uM measured after 24 hrs by Western blot analysis; type: functional, cell-based
Outline: (§1)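 MGC-803 cells (2×10^6) plated overnight, then treated for 24 h at 0.5, 1.0 or 2.5 µM (test agent) or 5.0 µM (comparator). Whole-cell lysates separated by SDS-PAGE, transferred to PVDF and probed with primary antibodies. AP-linked anti-rabbit IgG, ECL detection, β-actin loading control. Representative of three experiments.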

MGC-803 [3] = test: Induction of apoptosis in human MGC-803 cells assessed as increase in MDM2 protein expression upto 2.5 uM incubated for 24 hrs by Western blot analysis; type: functional, cell-based; details: dose microM <=2.5, time 24.0 hrs
Outline: (§2)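 MGC-803 cells (2×10^6) cultured overnight, then exposed 24 h to 0.5, 1.0 or 2.5 μM, or 5.0 μM for the reference agent. Lysates were resolved by SDS-PAGE, transferred to PVDF and probed with primary antibodies. Detection used AP-linked anti-rabbit IgG and ECL. β-actin served as loading control.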

MGC-803 [4] = test: Cell cycle arrest in human MGC-803 cells assessed as accumulation at G1 phase at 0.25 uM after 48 hrs by propidium iodide staining-based flow cytometric analysis (reference value: 46.96 %); type: functional
MGC-803 [5] = test: Cell cycle arrest in human MGC-803 cells assessed as accumulation at S phase at 0.5 uM after 48 hrs by propidium iodide staining-based flow cytometric analysis (reference value: 45.1 %); type: functional
MGC-803 [6] = test: Induction of intracellular Ca+ level in human MGC-803 cells at 0 to 2.5 uM after 24 hrs by fluo-3 AM dye based flow cytometric analysis; type: functional, cell-based; details: dose 0-2.5 µM
Outline: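 MGC-803 cells in six-well plates exposed 24 h to 0.5, 1.0 or 2.5 μM. Cells were harvested, washed in cold PBS and loaded with Fluo-3 AM for 30 min at 37 in the dark. After three PBS washes, intracellular Ca2+ fluorescence was read by flow cytometry. Three independent experiments.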

MGC-803 [7] = test: Induction of apoptosis in human MGC-803 cells assessed as activation of caspase 9 at 2.5 uM incubated for 24 hrs by flow cytometric analysis (reference value: 2.82%); type: functional
MGC-803 [8] = test: Induction of apoptosis in human MGC-803 cells assessed as decrease in Bcl-2 expression at 0.5 to 2.5 uM measured after 24 hrs by Western blot analysis; type: functional, cell-based; details: dose 0.5-2.5 µM; outline: as §1
MGC-803 [9] = test: Induction of apoptosis in human MGC-803 cells assessed as increase in Bim expression at 0.5 to 2.5 uM measured after 24 hrs by Western blot analysis; type: functional, cell-based; details: dose 0.5-2.5 µM; outline: as §2
MGC-803 [10] = test: Antitumor activity against human MGC-803 cells xenografted in BALB/C nude mouse assessed as tumor growth inhibition at 10 mg/kg, ip administered every 2 days and measured 3 times per week; type: functional, organism-based; details: time 2.0 day
Outline: (§3)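 Male BALB/c nude mice, 6 weeks old, given 5×10^6 MGC-803 cells s.c. in the flank. When tumors reached about 80 mm3, mice were randomized (n = 6/group) and dosed i.p. every 2 days. Vehicle was 5% DMSO in saline. Drug solutions were 1.0 or 2.0 mg/mL (DMSO/saline). Tumor length and width plus body weight were measured three times weekly; volume = lw²/2. Mean ± SD.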

MGC-803 [11] = test: Antitumor activity against human MGC-803cells xenografted in BALB/C nude mouse assessed as tumor growth inhibition at 20 mg/kg, ip administered every 2 days and measured 3 times per week for 16 days; type: functional; details: MGC-803, ip, 384 h, time 16 day, read-out: TGI; outline: as §3
MGC-803 [12] = test: Induction of apoptosis in human MGC-803 cells assessed as viable cells at 1 uM measured after 24 hrs by Annexin-V/propidium iodide staining-based flow cytometric analysis (Rvb =92.2 %); details: MGC-803, 24 h
MGC-803 [13] = test: Induction of apoptosis in human MGC-803 cells assessed as viable cells at 0.5 uM measured after 24 hrs by Annexin-V/propidium iodide staining-based flow cytometric analysis (Rvb =92.2 %); details: MGC-803, 24 h
MGC-803 [14] = test: Induction of apoptosis in human MGC-803 cells assessed as necrotic cells at 2.5 uM measured after 24 hrs by Annexin-V/propidium iodide staining-based flow cytometric analysis (Rvb =6.05%)
MGC-803 [15] = test: Induction of apoptosis in human MGC-803 cells assessed as early apoptotic cells at 1 uM measured after 24 hrs by Annexin-V/propidium iodide staining-based flow cytometric analysis (Rvb =0.84%)
MGC-803 [16] = test: Induction of apoptosis in human MGC-803 cells assessed as late apoptotic cells at 0.5 uM measured after 24 hrs by Annexin-V/propidium iodide staining-based flow cytometric analysis (Rvb =0.93%)
MGC-803 [17] = test: Induction of apoptosis in human MGC-803 cells assessed as late apoptotic cells at 2.5 uM measured after 24 hrs by Annexin-V/propidium iodide staining-based flow cytometric analysis (Rvb =0.93%)
MGC-803 [18] = test: Induction of apoptosis in human MGC-803 cells assessed as early apoptotic cells at 0.5 uM measured after 24 hrs by Annexin-V/propidium iodide staining-based flow cytometric analysis (Rvb =0.84%)
MGC-803 [19] = test: Induction of apoptosis in human MGC-803 cells assessed as early apoptotic cells at 2.5 uM measured after 24 hrs by Annexin-V/propidium iodide staining-based flow cytometric analysis (Rvb =0.84%)

**Q.** Which results are given for `NCCCCNc1nc(/C=C/c2ccc([N+](=O)[O-])cc2)nc2ccccc12`?
**A.** pIC50 (MGC-803 [1]): 5.76; pIC50 (PC-3): 5.34; pIC50 (L02): 5.13; Activity (Calf thymus DNA): Active; Activity (DNA): Active; Activity (MGC-803 [2]): Active; Activity (MGC-803 [3]): Active; Activity (MGC-803 [4]): 7.66%; Activity (MGC-803 [5]): 25.89%; Activity (MGC-803 [6]): Active; Activity (MGC-803 [7]): 57.35%; Activity (MGC-803 [8]): Active; Activity (MGC-803 [9]): Active; Activity (MGC-803 [10]): Active; inhibition in vivo at 20 mg/kg (MGC-803 [11]): 61.8%; viability at 1 µM (MGC-803 [12]): 55.3%; viability at 0.5 µM (MGC-803 [13]): 71%; Activity (MGC-803 [14]): 1.27%; Activity (MGC-803 [15]): 27.5%; Activity (MGC-803 [16]): 6.91%; Activity (MGC-803 [17]): 55.9%; Activity (MGC-803 [18]): 14%; Activity (MGC-803 [19]): 28%
